In ChEMBL document CHEMBL1157933, “The anti-cancer, anti-inflammatory and tuberculostatic activities of a series of 6,7-substituted-5,8-quinolinequinones” (Bioorg Med Chem, 2010):

How the values were obtained:
HL-60 = assay: Antiproliferative activity against human HL60 cells after 48 hrs by MTT assay; assay type: functional, cell-based; settings: HL-60, 48 h
[1] = Antiinflammatory activity in human neutrophils assessed as inhibition of PMA-induced superoxide production after 20 mins by WST1 assay; assay type: functional, cell-based; settings: Neutrophil
[2] = Antiproliferative activity against human T cells after 48 hrs by MTT assay; assay type: cell-based; settings: T-cell
Procedure, shortened: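 Healthy-donor PBMC (Ficoll-hypaque) activated 2 days with CD2/CD3/CD28-loaded anti-biotin beads, then expanded 2–4 days with 20 U/mL IL-2. Cells plated at 0.2 × 10^6 cells/mL in complete RPMI with varied compound concentrations for 48 h at 37 °C; MTT 2 h, SDS/DMF lysis overnight, absorbance 570 nm. Triplicate, mean reported.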

Row | SMILES | IC50 (HL-60) [µM] | IC50 [1] [µM] | IC50 [2] [µM]
1 | O=C1C(NCCBr)=C(Cl)C(=O)c2ncccc21 | 1.65 | 20 | 2.56
2 | O=C1C(Cl)=C(NCCBr)C(=O)c2ncccc21 | 1.2 | 20.7 | 2.5
3 | CSC1=C(N)C(=O)c2cccnc2C1=O | 7.64 | > 150 | 8.32
4 | Cc1ccc2c(n1)C(=O)C(NCCBr)=C(Cl)C2=O | 1.21 | 73.2 | 1.59
5 | CNC1=C(Cl)C(=O)c2ncccc2C1=O | 2.45 | 78.9 | 3.56
6 | Oc1c(Sc2ccccc2)c(Sc2ccccc2)c(O)c2ncccc12 | 6.95 | 2.3 | 10
7 | CNC1=C(SC)C(=O)c2cccnc2C1=O | 7.92 | > 200 | 7.57
8 | CSC1=C(SC)C(=O)c2ncccc2C1=O | 1.23 | 0.11 | 1.69
9 | O=C1C(Sc2ccccc2)=C(Sc2ccccc2)C(=O)c2ncccc21 | 3.68 | 24.8 | 7.77
10 | CNC1=C(Cl)C(=O)c2cccnc2C1=O | 4.3 | 41.1 | 5.21
11 | CNC1=C(Sc2ccccc2)C(=O)c2ncccc2C1=O | 8.03 | > 150 | 12.2
12 | CNC1=C([S+](C)[O-])C(=O)c2ncccc2C1=O (stereo not drawn) | 12.1 | > 200 | 11.8
13 | O=C1C2=C(NCCS2)C(=O)c2ncccc21 | 3.52 | > 200 | 6.02
14 | O=C1C(Cl)=C(NCCCl)C(=O)c2ncccc21 | 1.94 | 31 | 2.27
15 | O=C1C(NC(c2ccccc2)c2ccccc2)=C(Cl)C(=O)c2ncccc21 | 2.45 | 33.9 | 2.59
16 | O=C1c2cccnc2C(=O)C2SCCNC12 (stereo not drawn) | 4.24 | > 200 | 5.88
17 | Cc1ccc2c(n1)C(=O)C(Cl)=C(Cl)C2=O | 18.7 | 3.4 | 44.9
18 | CNC1=C([S+](C)[O-])C(=O)c2cccnc2C1=O (stereo not drawn) | 33.2 | > 200 | 13.4
19 | C[S+]([O-])C1=C(N)C(=O)c2cccnc2C1=O (stereo not drawn) | 1.3 | > 200 | 1.93
20 | Cc1ccc(S(=O)(=O)C2=C(S(=O)(=O)c3ccc(C)cc3)C(=O)c3ncccc3C2=O)cc1 | 61.6 | > 200 | 40.5
21 | Cc1ccc2c(n1)C(=O)C(Cl)=C(NCCBr)C2=O | 1.3 | 34.2 | 2.23
22 | CNC1=C(Sc2ccccc2)C(=O)c2cccnc2C1=O | 5.88 | 92.8 | 6.91
23 | O=C1C(NCCCl)=C(Cl)C(=O)c2ncccc21 | 1.62 | 37 | 2.29
24 | Cc1ccc(S(=O)(=O)C2=C(Cl)C(=O)c3ncccc3C2=O)cc1 | 38.1 | > 200 | 35.5
25 | CNC1=C(SC)C(=O)c2ncccc2C1=O | 3.44 | > 200 | 19.5
26 | CS(=O)(=O)C1=C(N)C(=O)c2cccnc2C1=O | 4.53 | > 200 | 19.3
